Source: ChEMBL document CHEMBL1773023, “Potent and selective phosphopeptide mimetic prodrugs targeted to the Src homology 2 (SH2) domain of signal transducer and activator of transcription 3” (J Med Chem, 2011)
The source made the active and inactive calls. The rule behind the calls is not given here.

Key:
[1] = biological target: Baculoviral IAP repeat-containing protein 5 (Homo sapiens) (UniProt O15392); experiment: Inhibition of survivin in human HCC-827 cells at 5 uM after up to 48 hrs by Western blotting; assay type: cell-based
Baculoviral IAP repeat-containing protein 5 (Homo sapiens), sequence (O15392 whole entry): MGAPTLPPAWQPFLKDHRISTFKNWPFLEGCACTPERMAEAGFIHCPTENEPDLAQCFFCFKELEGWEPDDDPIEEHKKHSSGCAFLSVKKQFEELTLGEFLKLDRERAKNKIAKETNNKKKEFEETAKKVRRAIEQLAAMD

NCI-H520 = experiment: Cytotoxicity against human NCI-H520 cells assessed as cell growth inhibition at 5 to 10 uM after 72 hrs by MTT assay; assay type: functional
In short: (§1)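 Cell lines with constitutive Stat3 phosphorylation (melanoma, NSCLC) exposed to prodrug at 5–10 μM. Percent growth inhibition recorded.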

MDA-MB-468 [2] = experiment: Selectivity ratio of inhibition of IFNgamma-induced Stat1 phosphorylation at Tyr701 to inhibition of EGF-induced SH2 domain of Stat3 phosphorylation at Tyr705 in human MDA-MB-468 cells; assay type: cell-based
[3] = biological target: Baculoviral IAP repeat-containing protein 5 (Homo sapiens) (UniProt O15392); experiment: Inhibition of survivin in human MDA-MB-468 cells at 5 uM after up to 48 hrs by Western blotting; assay type: cell-based
MDA-MB-468 [4] = experiment: Decrease of cyclin D1 gene expression in human MDA-MB-468 cells at 5 uM; assay type: functional, cell-based
[5] = biological target: T1, Signal transducer and activator of transcription 3 (Homo sapiens, UniProt P40763); experiment: Inhibition of SH2 domain of Stat3 constitutive phosphorylation at Tyr705 in human MDA-MB-468 cells at 0.1 uM after 2 hrs by Western blotting; assay type: cell-based
T1 sequence (P40763 whole entry, the tested form may be a part): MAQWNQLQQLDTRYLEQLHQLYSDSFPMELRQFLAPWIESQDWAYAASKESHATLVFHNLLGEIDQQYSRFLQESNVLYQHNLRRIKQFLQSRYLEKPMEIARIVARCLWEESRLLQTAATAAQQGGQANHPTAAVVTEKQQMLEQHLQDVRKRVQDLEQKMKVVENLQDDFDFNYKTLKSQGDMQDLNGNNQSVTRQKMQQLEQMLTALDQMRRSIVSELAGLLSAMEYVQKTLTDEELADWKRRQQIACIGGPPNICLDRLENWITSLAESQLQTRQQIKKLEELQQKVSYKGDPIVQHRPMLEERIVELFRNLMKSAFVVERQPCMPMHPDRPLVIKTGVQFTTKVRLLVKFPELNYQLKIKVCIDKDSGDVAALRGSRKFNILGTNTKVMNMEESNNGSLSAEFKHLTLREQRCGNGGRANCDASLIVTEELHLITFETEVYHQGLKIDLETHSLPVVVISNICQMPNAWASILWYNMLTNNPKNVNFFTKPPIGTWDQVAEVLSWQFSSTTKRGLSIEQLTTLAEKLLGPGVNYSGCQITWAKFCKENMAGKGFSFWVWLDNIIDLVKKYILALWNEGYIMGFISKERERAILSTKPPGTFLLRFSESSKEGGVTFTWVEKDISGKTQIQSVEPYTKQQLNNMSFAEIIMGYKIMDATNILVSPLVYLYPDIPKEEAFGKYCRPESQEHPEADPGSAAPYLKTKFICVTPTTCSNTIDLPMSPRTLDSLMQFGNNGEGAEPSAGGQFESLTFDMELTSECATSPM
In short: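 MDA-MB-468 cells (4×10^5/well, DMEM 10% FCS, overnight) given prodrug from freshly made 10 mM DMSO stock for 2 h. Lysates in Hepes pH 7.4 Triton buffer with phosphatase/protease inhibitors; 12 μg protein on 8% SDS-PAGE, PVDF, probed for pStat3 Y705 by ECL, then stripped and reprobed for total Stat3.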

[6] = Cytotoxicity against human NCI-H528 cells assessed as cell growth inhibition at 5 to 10 uM after 72 hrs by MTT assay; assay type: functional; in short: as §1
A-375 = experiment: Cytotoxicity against human A375 cells assessed as cell growth inhibition at 5 to 10 uM after 72 hrs by MTT assay; assay type: functional; in short: as §1
[7] = biological target: T2, Signal transducer and activator of transcription 5A (Homo sapiens) (UniProt P42229); experiment: Inhibition of EGF-induced SH2 domain of Stat5 phosphorylation at Tyr694 in human MDA-MB-468 cells at 5 uM treated 1.5 hrs before EGF challenge measured after 30 mins by Western blotting; assay type: cell-based
T2 sequence (whole entry): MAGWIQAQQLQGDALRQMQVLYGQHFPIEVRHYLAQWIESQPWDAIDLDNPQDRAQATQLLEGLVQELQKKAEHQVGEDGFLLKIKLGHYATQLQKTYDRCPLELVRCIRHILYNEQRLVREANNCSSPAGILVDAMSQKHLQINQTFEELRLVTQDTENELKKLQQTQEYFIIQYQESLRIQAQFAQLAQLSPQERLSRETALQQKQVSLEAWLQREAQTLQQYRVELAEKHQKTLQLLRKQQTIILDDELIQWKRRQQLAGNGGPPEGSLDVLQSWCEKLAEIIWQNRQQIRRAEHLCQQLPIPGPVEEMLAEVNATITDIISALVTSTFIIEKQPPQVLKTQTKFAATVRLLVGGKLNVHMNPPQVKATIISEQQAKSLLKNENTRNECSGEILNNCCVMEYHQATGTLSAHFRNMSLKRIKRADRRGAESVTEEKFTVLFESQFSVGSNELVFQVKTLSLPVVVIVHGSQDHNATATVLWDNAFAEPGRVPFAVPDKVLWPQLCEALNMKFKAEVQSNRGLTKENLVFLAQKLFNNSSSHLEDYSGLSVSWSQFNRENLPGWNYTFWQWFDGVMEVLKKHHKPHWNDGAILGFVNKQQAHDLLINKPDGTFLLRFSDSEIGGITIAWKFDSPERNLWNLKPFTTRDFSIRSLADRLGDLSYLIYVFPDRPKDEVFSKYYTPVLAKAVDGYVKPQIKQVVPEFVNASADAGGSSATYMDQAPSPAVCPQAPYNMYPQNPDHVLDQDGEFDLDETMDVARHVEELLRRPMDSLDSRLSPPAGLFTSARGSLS
In short: (§2)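 MDA-MB-468 cells pretreated 1.5 h with prodrug (5 μM), then EGF 100 ng/mL for 30 min; lysates split onto three PVDF blots probed for phospho/total Stat3, pSer473/total Akt, and phospho/total Stat5.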

[8] = biological target: T1, Signal transducer and activator of transcription 3; experiment: Inhibition of SH2 domain of Stat3 constitutive phosphorylation at Tyr705 in human MDA-MB-468 cells at 5 uM after 16 hrs by Western blotting; assay type: cell-based
In short: (§3)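 MDA-MB-468 cells given a single 5 μM prodrug dose and harvested at set times; pTyr705 and total Stat3 by Western blot of 12 μg lysate protein on 8% SDS-PAGE.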

[9] = biological target: T3, Signal transducer and activator of transcription 1-alpha/beta (Homo sapiens) (UniProt P42224); experiment: Inhibition of IFN-gamma-induced Stat1 phosphorylation at Tyr701 in human MDA-MB-468 cells at 5 uM treated 1.5 hrs before IFN-gamma challenge measured after 30 mins by Western blotting; assay type: cell-based
T3 sequence (whole entry): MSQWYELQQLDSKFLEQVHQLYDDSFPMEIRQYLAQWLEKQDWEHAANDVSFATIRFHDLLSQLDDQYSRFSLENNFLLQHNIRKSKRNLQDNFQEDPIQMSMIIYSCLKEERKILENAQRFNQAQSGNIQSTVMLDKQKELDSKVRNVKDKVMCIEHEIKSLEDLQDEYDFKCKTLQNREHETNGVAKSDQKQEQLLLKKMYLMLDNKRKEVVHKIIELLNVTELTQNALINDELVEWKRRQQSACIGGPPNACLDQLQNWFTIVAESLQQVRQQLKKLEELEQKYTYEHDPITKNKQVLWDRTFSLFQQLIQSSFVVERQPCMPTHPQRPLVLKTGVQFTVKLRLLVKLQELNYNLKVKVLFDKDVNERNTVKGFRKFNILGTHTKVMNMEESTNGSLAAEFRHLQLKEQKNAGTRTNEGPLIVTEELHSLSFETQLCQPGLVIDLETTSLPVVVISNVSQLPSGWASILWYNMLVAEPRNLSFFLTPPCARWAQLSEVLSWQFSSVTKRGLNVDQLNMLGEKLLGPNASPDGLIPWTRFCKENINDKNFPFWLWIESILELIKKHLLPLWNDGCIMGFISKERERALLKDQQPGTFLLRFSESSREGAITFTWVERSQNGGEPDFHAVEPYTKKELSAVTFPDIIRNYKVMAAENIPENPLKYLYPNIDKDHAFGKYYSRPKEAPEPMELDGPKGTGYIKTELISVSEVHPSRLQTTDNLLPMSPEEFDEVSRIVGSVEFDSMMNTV
In short: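 MDA-MB-468 cells exposed to rising prodrug concentrations for 1.5 h, then interferon γ 25 ng/mL for 30 min; Western blot for pTyr701 and total Stat1.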

[10] = biological target: T1, Signal transducer and activator of transcription 3; experiment: Inhibition of SH2 domain of Stat3 constitutive phosphorylation at Tyr705 in human MDA-MB-468 cells at 5 uM after 4 hrs by Western blotting; assay type: cell-based; in short: as §3
[11] = biological target: RAC-alpha serine/threonine-protein kinase (Homo sapiens) (UniProt P31749); experiment: Inhibition of EGF-induced Akt phosphorylation at Ser473 in human MDA-MB-468 cells at 5 uM treated 1.5 hrs before EGF challenge measured after 30 mins by Western blotting; assay type: cell-based; in short: as §2
RAC-alpha serine/threonine-protein kinase (Homo sapiens), sequence (P31749 whole entry): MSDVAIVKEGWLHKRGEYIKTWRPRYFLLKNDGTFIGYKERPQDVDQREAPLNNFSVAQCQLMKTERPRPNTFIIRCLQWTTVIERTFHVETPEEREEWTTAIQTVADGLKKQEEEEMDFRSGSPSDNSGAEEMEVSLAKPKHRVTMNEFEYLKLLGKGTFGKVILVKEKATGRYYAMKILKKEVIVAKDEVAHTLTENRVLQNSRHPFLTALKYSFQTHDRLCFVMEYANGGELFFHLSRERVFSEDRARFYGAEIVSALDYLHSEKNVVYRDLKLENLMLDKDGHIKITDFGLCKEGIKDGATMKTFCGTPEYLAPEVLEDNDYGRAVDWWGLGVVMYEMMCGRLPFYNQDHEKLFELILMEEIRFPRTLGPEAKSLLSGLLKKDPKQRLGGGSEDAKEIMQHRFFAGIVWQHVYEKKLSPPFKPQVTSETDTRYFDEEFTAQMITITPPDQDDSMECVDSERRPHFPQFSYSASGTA

inhibition [5]: Active | inhibition [7]: inactive | inhibition [8]: inactive | inhibition [9]: Active | inhibition [10]: Active | inhibition [11]: inactive
SMILES: C/C(=C\C(=O)N[C@H]1CCc2cccc3c2N(C1=O)[C@H](C(=O)N[C@H](C)CCC(N)=O)C3)c1ccc(C(F)(F)P(=O)(OCOC(=O)C(C)(C)C)OCOC(=O)C(C)(C)C)cc1
inhibition [1]: Active | growth inhibition (GI) (NCI-H520): <20% | Ratio (MDA-MB-468 [2]): 10 | inhibition [3]: Active | Activity (MDA-MB-468 [4]): inactive | growth inhibition (GI) [6]: <20% | growth inhibition (GI) (A-375): <20%
